Measured values taken from paper PMC3334839 (The Journal of Neuroscience, 2012).
Positions count from the first letter of the chain named.

Tests used:
[1] = test system: native GlyRs in cultured spinal neurons; assay: Whole-cell patch-clamp of Gly-activated current; type: cell-based, rat; settings: vs vehicle
Outline: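 Spinal cords from postnatal day 0 rats, papain-dissociated (20 U/ml, 37°C, 40 min). Plated at 300,000 cells/ml on poly-d-lysine in MEM/10% FBS, cultured ≥10 d, washed 30 min in external solution. Whole-cell, −60 mV, 20–22°C.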

[2] = target: T1, S296A mutant human α1 GlyR (Homo sapiens, UniProt P23415, S324A); assay: cell-based; type: cell-based; settings: for effect of S296A mutation on cannabinoid-induced potentiation of IGly: cannabinoid 1 μM, EC2 Gly (10 μM), vs wild-type α1
T1 sequence (P23415 29-457 S324A): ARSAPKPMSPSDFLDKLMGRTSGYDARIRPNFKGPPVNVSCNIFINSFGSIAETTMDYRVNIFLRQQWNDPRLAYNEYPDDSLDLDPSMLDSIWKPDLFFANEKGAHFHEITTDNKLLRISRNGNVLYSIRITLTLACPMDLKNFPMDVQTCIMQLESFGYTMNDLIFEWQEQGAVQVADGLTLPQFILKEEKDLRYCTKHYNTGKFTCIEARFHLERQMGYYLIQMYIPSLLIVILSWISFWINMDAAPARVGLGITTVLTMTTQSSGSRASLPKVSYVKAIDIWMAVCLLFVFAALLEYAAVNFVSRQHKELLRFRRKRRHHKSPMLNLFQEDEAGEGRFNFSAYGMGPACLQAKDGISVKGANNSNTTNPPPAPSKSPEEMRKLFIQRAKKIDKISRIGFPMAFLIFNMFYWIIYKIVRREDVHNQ

[3] = target: T2, human α1 GlyR (Homo sapiens, UniProt P23415); assay: cell-based; type: cell-based; settings: for efficacy in potentiating IGly relative to AEA: concentration-response, α1 subunit (Fig. 5B)
T2 sequence (P23415 29-457): T1 sequence (P23415 29-457 S324A) with A296S

[4] = target: T3, rat α2 GlyR (Rattus norvegicus, UniProt P22771); assay: Whole-cell patch-clamp of IGly in HEK-293 cells expressing α2 GlyRs; type: cell-based; settings: read-out: EC50 for Gly (concentration-response curve); α2 subunit
T3 sequence (P22771 28-452): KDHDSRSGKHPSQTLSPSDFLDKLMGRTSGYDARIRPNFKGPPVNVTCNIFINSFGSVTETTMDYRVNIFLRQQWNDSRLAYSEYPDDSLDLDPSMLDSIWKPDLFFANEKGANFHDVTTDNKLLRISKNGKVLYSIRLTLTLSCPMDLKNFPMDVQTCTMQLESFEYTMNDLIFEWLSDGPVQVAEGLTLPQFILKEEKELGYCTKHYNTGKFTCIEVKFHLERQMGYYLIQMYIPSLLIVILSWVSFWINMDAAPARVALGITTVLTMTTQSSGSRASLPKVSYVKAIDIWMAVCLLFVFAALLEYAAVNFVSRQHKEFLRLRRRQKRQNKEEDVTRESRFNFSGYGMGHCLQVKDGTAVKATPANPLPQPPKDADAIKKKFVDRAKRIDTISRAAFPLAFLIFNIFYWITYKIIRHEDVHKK

[5] = target: T4, rat α3 GlyR (Rattus norvegicus, UniProt P24524); assay: Whole-cell patch-clamp of IGly in HEK-293 cells expressing α3 GlyRs; type: cell-based; settings: read-out: EC50 for Gly (concentration-response curve); α3 subunit
T4 sequence (P24524 34-464): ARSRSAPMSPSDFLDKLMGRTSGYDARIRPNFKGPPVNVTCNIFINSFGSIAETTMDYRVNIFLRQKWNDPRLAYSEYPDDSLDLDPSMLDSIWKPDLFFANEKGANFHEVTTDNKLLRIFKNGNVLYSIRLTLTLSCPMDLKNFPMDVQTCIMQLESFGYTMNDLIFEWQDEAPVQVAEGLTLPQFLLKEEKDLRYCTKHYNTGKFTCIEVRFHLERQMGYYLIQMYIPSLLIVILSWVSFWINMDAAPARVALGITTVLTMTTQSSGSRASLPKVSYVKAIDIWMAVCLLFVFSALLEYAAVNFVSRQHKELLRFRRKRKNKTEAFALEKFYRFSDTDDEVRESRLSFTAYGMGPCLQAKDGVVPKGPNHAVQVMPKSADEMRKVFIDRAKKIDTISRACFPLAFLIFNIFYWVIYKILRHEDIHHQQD

[6] = HEK293, read-out: inhibition of IGly
[7] = 3 μM coapplied, apparently competitive, parallel rightward shift

**Q.** How did the “effect of antagonist on AEA-induced potentiation of IGly” value (shortened to “effect of antagonist”) ([1]; antagonist 1 μM) turn out when `Cc1c(C(=O)NN2CCCCC2)nn(-c2ccc(Cl)cc2Cl)c1-c1ccc(I)cc1` [AM251] was run?
**A.** Its value is “did not significantly alter”.

**Q.** With `C=C(C)[C@@H]1CCC(C)=C[C@H]1c1c(O)cc(CCCCC)cc1O` [CBD, cannabidiol] as the molecule, how does the “effect of S296A mutation on cannabinoid-induced potentiation of IGly” value (from here on “effect of S296A mutation”) [2] read?
**A.** The value was “significantly reduced”.

**Q.** How did the “efficacy in potentiating IGly relative to AEA” value [3] turn out when `CCCCCC=CCC=CCC=CCC=CCCCC(=O)NCC` [Dehydroxyl-AEA, Dehydroxylanandamide] was run?
**A.** Its value is “reduced efficacy”.

**Q.** `NCC(=O)O` [Gly, glycine] was tested. Which EC50 [4] did it give?
**A.** The EC50 was 128 ± 10 µM.

**Q.** And the “maximal current density (MCD)” value [2]?
**A.** The value was 906 ± 147 pA/pF.

**Q.** What about the EC50 [5] of the same molecule?
**A.** Its EC50 is 354 ± 29 µM.

**Q.** What about the “maximal current density (MCD)” value [3] of the same molecule?
**A.** Its value is 912 ± 153 pA/pF.

**Q.** How did the “effect of S296A mutation” value [2] turn out when `CCCCCCC(C)(C)c1cc(O)c2c(c1)OC(C)(C)[C@@H]1CC=C(CO)C[C@@H]21` [HU210] was run?
**A.** Its value is “significantly reduced”.

**Q.** `CCCCCc1cc(O)c2c(c1)OC(C)(C)[C@@H]1CCC(C)=C[C@@H]21` [THC, Δ^9-tetrahydrocannabinol] was tested. Which “effect of S296A mutation” value [2] did it give?
**A.** The value was “significantly reduced”.

**Q.** For `Oc1cc2c(cc1O)CN(C(=S)NCCc1ccc(Cl)cc1)CCC2` [capsazepine], which “effect of antagonist” value ([1]; antagonist 2 μM) is on record?
**A.** Its value is “did not significantly alter”.

**Q.** Which inhibition at 0.1 µM [2, 6] does the source give for `O=C1C[C@@H]2OCC=C3CN4CC[C@]56c7ccccc7N1[C@H]5[C@H]2[C@H]3C[C@H]46` [strychnine] here?
**A.** Its inhibition at 0.1 µM is 81 ± 13%.

**Q.** What about the inhibition at 0.1 µM [3, 6] of the same molecule?
**A.** The inhibition at 0.1 µM was 78 ± 9%.

**Q.** For Desoxyanandamide [Desoxy-AEA], which “effect on AEA-induced potentiation of IGly” value [3, 7] is on record?
**A.** Its value is “inhibited”.

**Q.** And the “effect on THC-induced potentiation of IGly” value [3, 7]?
**A.** The value was “inhibited”.

**Q.** And the “efficacy in potentiating IGly relative to AEA” value [3]?
**A.** Its value is “reduced efficacy”.

**Q.** Which “effect of antagonist” value ([1]; antagonist 1 μM) does the source give for SR144528 here?
**A.** The value was “did not significantly alter”.
